Reference: ChEMBL document CHEMBL4680221, “Discovery of pyrazole derivatives as cellular active inhibitors of histone lysine specific demethylase 5B (KDM5B/JARID1B)” (Eur J Med Chem, 2020)
Active and inactive are the calls of the source. No cut-off for these calls is given here.

Experiments:
MKN-45 [1] = assay: Inhibition of KDM4 in human MKN-45 cells assessed as increase in H3K9me3 accumulation at 0.5 to 20 uM measured after 5 days by Western blot analysis; assay type: cell-based; conditions: dose 0.5-20 µM, time 5.0 day
Summary of the method: (§1)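 MKN45 cells were treated for 5 days and lysed in RIPA buffer. About 30 µg protein was run on 10% SDS-PAGE and transferred to 0.2 µm nitrocellulose, then blocked with 5% milk in PBS for 2 h. Blots were probed for histone methylation marks with histone 3 as loading control and detected by ECL.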

[2] = target: T1, Lysine-specific demethylase 4C (Homo sapiens) (UniProt Q9H3R0); assay: Inhibition of KDM4C (unknown origin) at 0.25 uM relative to control
T1 sequence (whole entry): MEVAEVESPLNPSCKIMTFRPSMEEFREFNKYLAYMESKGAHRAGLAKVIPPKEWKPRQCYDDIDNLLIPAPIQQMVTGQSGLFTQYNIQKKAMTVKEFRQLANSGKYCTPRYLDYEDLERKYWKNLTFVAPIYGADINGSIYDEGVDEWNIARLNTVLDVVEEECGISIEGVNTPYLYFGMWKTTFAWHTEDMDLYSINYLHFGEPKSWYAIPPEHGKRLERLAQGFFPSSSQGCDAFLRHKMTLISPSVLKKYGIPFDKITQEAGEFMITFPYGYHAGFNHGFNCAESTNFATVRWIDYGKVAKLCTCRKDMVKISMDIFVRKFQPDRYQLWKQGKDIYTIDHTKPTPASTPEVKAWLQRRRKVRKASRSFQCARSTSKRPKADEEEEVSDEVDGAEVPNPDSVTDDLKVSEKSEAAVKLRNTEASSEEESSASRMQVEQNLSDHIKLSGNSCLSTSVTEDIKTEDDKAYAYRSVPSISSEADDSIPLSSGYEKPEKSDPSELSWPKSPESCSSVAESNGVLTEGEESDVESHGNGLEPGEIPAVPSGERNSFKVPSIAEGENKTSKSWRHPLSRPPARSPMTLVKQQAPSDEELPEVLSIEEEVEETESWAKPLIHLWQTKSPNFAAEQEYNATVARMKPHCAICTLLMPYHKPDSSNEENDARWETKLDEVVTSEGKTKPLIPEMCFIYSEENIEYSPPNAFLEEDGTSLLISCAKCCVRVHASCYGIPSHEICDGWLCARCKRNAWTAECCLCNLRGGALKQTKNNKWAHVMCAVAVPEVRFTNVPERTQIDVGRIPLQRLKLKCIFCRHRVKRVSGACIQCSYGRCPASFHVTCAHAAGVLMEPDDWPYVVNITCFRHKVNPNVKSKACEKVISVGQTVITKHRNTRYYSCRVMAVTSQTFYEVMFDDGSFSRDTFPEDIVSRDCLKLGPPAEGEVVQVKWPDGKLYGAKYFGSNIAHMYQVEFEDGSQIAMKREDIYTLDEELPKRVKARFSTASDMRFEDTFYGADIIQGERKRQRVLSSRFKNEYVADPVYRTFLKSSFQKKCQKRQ

[3] = target: T2, Lysine-specific demethylase 5B (Homo sapiens, UniProt Q9UGL1); assay: Inhibition of KDM5B in human MKN-45 cells assessed as increase in H3K4me2 accumulation at 0.5 to 20 uM measured after 5 days by Western blot analysis; assay type: cell-based; conditions: dose 0.5-20 µM, time 5.0 day; summary of the method: as §1
[4] = target: T1, Lysine-specific demethylase 4C (Homo sapiens); assay: Inhibition of KDM4C (unknown origin) at 1 uM relative to control
[5] = target: T3, Lysine-specific demethylase 5C (Homo sapiens, UniProt P41229); assay: Inhibition of KDM5C (unknown origin)
MKN-45 [6] = assay: Inhibition of colony formation in human MKN-45 cells measured after 10 days by crystal violet staining based microscopic analysis; assay type: functional, cell-based; conditions: time 10.0 day
Summary of the method: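 1000 MKN45 cells were seeded in 6-well plates and treated. The medium was then replaced and cells were cultured another 10 days. Colonies were fixed with cold methanol, stained with crystal violet and photographed under a microscope.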

[7] = target: T3, Lysine-specific demethylase 5C; assay: Inhibition of KDM5C (unknown origin) at 0.25 uM relative to control
[8] = target: T2, Lysine-specific demethylase 5B; assay: Inhibition of KDM5B in human MKN-45 cells assessed as protein stabilization measured after 1 hr by cellular thermal shift assay; assay type: cell-based
Summary of the method: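 MKN45 cells (5×10^5) were treated with compound or DMSO for 1 h, washed in PBS and resuspended in PBS with protease inhibitors. Cells were heated at 46 °C for 3 min, then freeze-thawed three times in liquid nitrogen. KDM5B in the supernatant was measured by western blot with GAPDH control. Repeated three times.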

[9] = target: Lysine-specific demethylase 5A (Homo sapiens, UniProt P29375); assay: Inhibition of KDM5A (unknown origin) at 0.01 uM relative to control
[10] = target: Lysine-specific demethylase 6B (Homo sapiens, UniProt O15054); assay: Inhibition of KDM6B (unknown origin) at 0.01 uM relative to control
[11] = target: T4, Lysine-specific demethylase 4A (Homo sapiens, UniProt O75164); assay: Inhibition of KDM4A (unknown origin)
T4 sequence (O75164 whole entry): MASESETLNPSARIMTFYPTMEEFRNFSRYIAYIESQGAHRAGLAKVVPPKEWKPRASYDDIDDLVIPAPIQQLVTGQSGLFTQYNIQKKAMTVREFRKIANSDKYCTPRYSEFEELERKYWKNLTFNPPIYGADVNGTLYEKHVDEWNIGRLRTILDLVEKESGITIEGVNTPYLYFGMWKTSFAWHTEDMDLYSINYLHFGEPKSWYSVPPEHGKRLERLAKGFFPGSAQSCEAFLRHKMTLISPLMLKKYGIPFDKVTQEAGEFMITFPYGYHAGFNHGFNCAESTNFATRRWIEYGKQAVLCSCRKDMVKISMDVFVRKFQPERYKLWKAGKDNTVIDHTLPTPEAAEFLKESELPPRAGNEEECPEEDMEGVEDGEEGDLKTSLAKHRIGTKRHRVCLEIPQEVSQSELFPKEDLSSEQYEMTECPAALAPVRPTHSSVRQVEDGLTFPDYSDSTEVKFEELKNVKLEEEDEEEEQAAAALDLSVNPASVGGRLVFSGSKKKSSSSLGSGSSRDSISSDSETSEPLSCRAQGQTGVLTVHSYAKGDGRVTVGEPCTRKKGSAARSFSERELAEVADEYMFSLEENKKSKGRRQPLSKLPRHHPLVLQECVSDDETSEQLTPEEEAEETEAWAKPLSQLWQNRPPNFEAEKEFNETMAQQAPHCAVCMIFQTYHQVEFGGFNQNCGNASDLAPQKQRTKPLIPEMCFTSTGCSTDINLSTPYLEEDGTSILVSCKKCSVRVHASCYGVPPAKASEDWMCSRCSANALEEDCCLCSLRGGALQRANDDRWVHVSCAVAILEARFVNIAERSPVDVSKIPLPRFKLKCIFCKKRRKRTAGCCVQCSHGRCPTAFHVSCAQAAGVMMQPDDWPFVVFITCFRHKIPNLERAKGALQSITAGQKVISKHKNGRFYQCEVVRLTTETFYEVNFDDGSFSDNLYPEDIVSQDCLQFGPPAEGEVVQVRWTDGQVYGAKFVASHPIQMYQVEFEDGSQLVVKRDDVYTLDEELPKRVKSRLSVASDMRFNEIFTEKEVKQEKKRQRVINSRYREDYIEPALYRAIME

T2 sequence (Q9UGL1 whole entry): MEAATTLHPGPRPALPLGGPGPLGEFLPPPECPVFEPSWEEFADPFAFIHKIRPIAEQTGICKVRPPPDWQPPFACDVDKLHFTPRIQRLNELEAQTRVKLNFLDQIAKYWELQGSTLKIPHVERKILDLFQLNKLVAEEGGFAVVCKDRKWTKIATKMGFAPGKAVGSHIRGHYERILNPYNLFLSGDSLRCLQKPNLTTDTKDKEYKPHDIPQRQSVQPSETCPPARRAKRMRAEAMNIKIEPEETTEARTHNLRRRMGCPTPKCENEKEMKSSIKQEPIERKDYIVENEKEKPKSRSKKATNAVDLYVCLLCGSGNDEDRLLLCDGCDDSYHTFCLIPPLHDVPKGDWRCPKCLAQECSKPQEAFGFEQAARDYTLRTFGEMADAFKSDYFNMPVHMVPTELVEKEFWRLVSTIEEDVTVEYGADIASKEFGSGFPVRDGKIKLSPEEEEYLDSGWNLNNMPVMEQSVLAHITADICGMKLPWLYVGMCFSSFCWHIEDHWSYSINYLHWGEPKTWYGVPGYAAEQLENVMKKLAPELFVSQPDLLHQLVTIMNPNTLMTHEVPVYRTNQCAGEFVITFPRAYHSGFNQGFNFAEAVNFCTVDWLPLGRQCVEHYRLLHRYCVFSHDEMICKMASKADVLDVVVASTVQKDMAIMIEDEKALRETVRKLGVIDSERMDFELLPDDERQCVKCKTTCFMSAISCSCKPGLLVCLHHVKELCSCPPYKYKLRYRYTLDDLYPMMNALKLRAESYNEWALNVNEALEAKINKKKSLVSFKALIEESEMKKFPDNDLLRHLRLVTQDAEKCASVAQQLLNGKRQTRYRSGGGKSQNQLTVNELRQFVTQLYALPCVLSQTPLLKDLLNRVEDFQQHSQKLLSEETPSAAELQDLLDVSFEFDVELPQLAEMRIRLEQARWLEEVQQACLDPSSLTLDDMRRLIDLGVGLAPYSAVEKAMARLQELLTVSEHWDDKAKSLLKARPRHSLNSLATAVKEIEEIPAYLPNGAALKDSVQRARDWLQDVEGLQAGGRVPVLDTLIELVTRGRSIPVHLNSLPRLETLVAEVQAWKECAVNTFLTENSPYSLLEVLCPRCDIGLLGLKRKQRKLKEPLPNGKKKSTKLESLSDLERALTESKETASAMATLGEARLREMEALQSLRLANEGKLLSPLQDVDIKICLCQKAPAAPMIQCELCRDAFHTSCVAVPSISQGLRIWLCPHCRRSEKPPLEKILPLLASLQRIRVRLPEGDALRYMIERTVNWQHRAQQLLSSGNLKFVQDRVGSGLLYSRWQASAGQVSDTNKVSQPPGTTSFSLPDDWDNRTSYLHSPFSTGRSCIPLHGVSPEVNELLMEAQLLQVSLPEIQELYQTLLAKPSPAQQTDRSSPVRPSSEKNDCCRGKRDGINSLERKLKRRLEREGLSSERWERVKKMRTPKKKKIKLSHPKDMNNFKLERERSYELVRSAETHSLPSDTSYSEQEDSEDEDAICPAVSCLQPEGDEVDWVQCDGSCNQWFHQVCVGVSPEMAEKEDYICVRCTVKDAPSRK
T3 sequence (P41229 whole entry): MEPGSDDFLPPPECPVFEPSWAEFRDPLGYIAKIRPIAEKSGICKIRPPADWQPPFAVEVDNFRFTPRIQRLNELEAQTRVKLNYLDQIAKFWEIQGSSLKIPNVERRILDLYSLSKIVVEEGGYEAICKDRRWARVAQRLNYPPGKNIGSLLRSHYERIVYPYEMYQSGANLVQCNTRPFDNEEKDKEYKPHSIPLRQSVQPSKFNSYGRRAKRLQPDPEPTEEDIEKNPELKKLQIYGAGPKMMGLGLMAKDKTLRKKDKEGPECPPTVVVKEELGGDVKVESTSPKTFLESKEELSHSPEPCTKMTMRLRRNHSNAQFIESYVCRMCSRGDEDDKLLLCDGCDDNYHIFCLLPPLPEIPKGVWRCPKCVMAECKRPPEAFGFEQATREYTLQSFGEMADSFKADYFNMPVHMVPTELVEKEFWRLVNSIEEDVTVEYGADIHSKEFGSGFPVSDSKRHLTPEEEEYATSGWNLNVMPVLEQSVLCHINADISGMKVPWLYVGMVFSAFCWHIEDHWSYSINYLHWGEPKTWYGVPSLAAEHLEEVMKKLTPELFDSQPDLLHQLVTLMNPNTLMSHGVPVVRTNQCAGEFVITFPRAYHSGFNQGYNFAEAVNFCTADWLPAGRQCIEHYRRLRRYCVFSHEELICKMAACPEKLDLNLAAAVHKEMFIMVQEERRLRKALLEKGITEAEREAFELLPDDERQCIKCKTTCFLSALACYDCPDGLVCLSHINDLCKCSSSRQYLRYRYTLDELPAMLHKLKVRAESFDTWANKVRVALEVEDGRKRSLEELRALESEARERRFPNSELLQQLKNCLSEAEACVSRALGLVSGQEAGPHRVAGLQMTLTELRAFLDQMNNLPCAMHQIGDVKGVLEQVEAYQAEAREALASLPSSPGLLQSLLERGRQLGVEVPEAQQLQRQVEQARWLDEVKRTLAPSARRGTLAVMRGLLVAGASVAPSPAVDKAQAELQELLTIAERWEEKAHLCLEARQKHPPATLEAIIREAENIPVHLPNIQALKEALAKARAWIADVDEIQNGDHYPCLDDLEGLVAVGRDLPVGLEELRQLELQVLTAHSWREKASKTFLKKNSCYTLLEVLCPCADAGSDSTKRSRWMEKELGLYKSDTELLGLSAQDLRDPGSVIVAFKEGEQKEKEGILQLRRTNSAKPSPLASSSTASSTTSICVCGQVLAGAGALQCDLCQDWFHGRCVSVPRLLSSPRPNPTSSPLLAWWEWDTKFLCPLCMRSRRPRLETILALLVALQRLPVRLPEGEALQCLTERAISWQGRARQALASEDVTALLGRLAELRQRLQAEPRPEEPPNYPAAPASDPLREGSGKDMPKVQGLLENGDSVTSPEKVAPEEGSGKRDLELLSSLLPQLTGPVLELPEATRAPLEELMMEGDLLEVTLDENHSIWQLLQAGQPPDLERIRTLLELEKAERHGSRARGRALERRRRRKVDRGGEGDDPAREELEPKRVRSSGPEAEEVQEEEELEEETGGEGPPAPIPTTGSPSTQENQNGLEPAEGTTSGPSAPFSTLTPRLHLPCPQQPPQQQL
Lysine-specific demethylase 6B, sequence (O15054 whole entry): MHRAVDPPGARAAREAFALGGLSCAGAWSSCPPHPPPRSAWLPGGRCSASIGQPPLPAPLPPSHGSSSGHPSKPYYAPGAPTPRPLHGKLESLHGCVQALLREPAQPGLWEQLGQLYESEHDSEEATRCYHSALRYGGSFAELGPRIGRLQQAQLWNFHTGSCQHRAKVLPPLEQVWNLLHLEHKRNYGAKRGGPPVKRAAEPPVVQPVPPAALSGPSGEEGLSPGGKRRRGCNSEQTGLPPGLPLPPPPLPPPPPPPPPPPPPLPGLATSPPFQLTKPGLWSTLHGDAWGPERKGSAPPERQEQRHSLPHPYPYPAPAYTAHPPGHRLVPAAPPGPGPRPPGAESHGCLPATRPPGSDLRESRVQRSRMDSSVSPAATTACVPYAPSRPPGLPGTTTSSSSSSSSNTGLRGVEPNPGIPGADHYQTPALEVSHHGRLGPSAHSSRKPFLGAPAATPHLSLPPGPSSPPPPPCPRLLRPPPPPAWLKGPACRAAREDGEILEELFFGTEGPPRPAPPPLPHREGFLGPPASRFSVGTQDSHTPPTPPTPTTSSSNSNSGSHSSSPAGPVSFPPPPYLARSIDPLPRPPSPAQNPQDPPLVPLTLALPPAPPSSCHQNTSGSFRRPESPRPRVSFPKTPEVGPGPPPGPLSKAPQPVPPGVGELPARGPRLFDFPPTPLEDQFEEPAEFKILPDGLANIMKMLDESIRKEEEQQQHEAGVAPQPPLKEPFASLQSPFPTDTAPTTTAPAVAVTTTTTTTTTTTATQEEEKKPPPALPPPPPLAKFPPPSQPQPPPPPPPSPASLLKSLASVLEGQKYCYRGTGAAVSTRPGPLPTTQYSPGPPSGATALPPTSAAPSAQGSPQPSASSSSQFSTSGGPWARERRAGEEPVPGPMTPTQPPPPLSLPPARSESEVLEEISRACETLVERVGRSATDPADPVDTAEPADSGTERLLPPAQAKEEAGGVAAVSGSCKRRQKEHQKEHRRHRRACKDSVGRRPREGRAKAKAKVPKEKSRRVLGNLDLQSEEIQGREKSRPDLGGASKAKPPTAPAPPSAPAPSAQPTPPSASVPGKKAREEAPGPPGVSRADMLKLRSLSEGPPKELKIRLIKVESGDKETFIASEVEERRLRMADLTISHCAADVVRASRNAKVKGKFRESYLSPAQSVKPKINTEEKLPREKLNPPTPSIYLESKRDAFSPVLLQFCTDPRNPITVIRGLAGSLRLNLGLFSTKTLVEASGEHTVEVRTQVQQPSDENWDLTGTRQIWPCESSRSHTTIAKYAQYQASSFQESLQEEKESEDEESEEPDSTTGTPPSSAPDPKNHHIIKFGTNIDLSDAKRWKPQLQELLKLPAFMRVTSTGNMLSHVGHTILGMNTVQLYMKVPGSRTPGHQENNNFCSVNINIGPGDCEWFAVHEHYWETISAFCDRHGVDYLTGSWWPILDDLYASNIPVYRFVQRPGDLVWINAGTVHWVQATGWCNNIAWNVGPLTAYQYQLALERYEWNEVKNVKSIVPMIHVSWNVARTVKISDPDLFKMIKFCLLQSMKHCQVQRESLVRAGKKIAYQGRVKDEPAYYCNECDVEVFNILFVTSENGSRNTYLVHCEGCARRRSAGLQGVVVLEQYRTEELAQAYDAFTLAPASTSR

Question: How did the inhibition (MKN-45 [1]) turn out when `COc1ccc(-n2cc(C(=O)NCC(C)(C)N3CCOCC3)c(-c3ccccc3)n2)cc1` was run?
Answer: inactive

Question: What about the inhibition [2] of the same compound?
Answer: 39.4%

Question: And the inhibition [3]?
Answer: Active

Question: What about the inhibition [4] of the same compound?
Answer: 50.1%

Question: What about the IC50 [5] of the same compound?
Answer: 24.8 nM

Question: And the inhibition (MKN-45 [6])?
Answer: Active

Question: What about the inhibition [7] of the same compound?
Answer: 62.1%

Question: And the inhibition [8]?
Answer: Dose-dependent effect

Question: What about the inhibition [9] of the same compound?
Answer: 20.1%

Question: And the inhibition [10]?
Answer: 3.57%

Question: And the IC50 [11]?
Answer: 954 nM
